One assay has as its target human thrombin (Homo sapiens, UniProt P00734). Description: Direct inhibition of human thrombin, chromogenic substrate. In kind it is biochemical. Particulars: highest concentration tested of 600 μM, data not shown. Summed up:
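Thrombin 6 nM final in 20 mM Tris-HCl pH 7.4, 100 mM NaCl, 2.5 mM CaCl2, 0.1% PEG8000, with or without 0.02% Tween80, at 25 or 37 °C. Test compound (DMSO vehicle) added, then either 10 min preincubation or none. Spectrozyme TH at 50 μM final; initial A405 rate. Residual activity was the ratio to the no-compound rate, fitted to a logistic equation for IC50, HS and ΔY.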

Another assay deals with thrombin exosite 1. As to conditions: binding to exosite 1 ref 21; cited from earlier work.

This passage reports inhibition of thrombin and Kd results from paper PMC10963326 (Heliyon, 2024).

Take `CCCCCCCCCCCCOS(=O)(=O)[O-].[Na+]` [sodium dodecyl sulfate]: the inhibition of thrombin result on human thrombin is “did not inhibit”.

As usually defined, the Kd is the constant that tells how readily two partners part at equilibrium. Take [5 F]-Hir-(54–65)-(SO3^−) [HirP]: the dissociation constant Kd on thrombin exosite 1 is 28 nM.
